Assay [1] concerns NCI-H23. Put plainly: Down regulation of FOSL1 protein expression in human NCI-H23 cells at 500 nM measured after 3 to 24 hrs by […]. Conditions: time 3-24 hrs. The class given is functional, cell-based.
The subject of assay [2] is NCI-H23. Briefly: Upregulation of MYC gene expression in human NCI-H23 cells at 500 nM measured after 3 to 24 hrs by qPCR analysis. The conditions noted are these: time 3-24 hrs. The class given is functional, cell-based. In a few lines:
(§1)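 H23 cells were grown in RPMI-1640 with 10% FBS and plated 48 h before treatment at 170,000 cells/ml. Medium was replaced with fresh medium containing 500 nM JQ1 or matched DMSO, and cells were harvested at 3, 6, 12 and 24 h. Total RNA was extracted with TRIzol and assayed by SYBR qPCR (40 cycles). Expression was normalized to GAPDH and compared with DMSO. There were three biological replicates, each run in duplicate twice.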

For assay [3], the system named is NCI-H23. Briefly: Effect on CTNNB1 gene expression in human NCI-H23 cells at 500 nM measured after 3 to 24 hrs by qPCR analysis. The format is functional, cell-based. Conditions: time 3-24 hrs. In short, it runs like this:
as §1

Assay [4] deals with NCI-H23. Put plainly: Down regulation of BCL2 gene expression in human NCI-H23 cells at 500 nM measured after 3 to 24 hrs by qPCR analysis. The class given is functional, cell-based. Conditions: time 3-24 hrs. In short, it runs like this:
as §1

Assay [5] has as its system NCI-H23. Put plainly: Down regulation of WNT2 gene expression in human NCI-H23 cells at 500 nM measured after 3 to 24 hrs by qPCR analysis. The class given is functional, cell-based. The conditions noted are these: time 3-24 hrs. In short, it runs like this:
as §1

In assay [6] the test system is NCI-H23. Briefly: Effect in H4K5acK8ac global level enhancer region in human NCI-H23 cells at 500 nM incubated for 24 hrs by Chip-seq assay. The format is functional, cell-based. In a few lines:
(§2)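 H23 cells received 500 nM JQ1 or DMSO for 24 h and then underwent formaldehyde crosslinking. For spike-in ChIP-seq, H23 chromatin was mixed with Drosophila chromatin at 400:1 for H4K5acK8ac or 600:1 for BRD2, adding anti-H2Av antibody. Reads were normalized to Drosophila counts, with two biological replicates. Signals were averaged over peaks from untreated cells, and differential H4K5acK8ac peaks were called at FDR <0.05.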

The target in assay [7] is Bromodomain-containing protein 2 (Homo sapiens) (UniProt P25440). The conditions noted are these: NCI-H23, dose 500.0 nM, time 24.0 hrs.
Chain of Bromodomain-containing protein 2 (Homo sapiens) (P25440 whole entry, looked up): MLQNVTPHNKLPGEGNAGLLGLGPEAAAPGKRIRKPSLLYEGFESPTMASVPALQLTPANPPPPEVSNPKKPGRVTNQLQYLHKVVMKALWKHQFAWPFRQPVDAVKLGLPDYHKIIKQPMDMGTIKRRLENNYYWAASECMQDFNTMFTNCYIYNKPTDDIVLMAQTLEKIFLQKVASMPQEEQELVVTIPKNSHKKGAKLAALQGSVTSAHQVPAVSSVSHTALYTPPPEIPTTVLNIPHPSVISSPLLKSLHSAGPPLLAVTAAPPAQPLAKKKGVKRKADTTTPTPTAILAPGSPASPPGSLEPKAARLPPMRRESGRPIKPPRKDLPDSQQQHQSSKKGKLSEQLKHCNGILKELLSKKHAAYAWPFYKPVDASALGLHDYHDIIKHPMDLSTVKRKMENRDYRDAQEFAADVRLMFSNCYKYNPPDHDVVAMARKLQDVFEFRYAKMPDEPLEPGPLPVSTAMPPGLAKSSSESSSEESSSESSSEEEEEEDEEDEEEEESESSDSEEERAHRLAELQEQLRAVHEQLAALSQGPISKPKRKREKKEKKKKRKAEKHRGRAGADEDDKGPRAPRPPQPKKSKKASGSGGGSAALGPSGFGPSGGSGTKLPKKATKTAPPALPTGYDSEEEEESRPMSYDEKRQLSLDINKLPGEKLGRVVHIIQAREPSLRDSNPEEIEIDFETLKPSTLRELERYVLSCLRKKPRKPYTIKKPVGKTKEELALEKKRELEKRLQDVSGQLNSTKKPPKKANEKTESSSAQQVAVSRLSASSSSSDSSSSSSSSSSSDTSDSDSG
The subject of assay [8] is NCI-H23. Briefly: Down regulation of WNT5A-2 gene expression in human NCI-H23 cells at 500 nM measured after 3 to 24 hrs by qPCR analysis. The format is functional, cell-based. Conditions: time 3-24 hrs. In short, it runs like this:
as §1

For assay [9], the system named is NCI-H23. Briefly: Effect in H3K27ac subpopulation level in human NCI-H23 cells at 500 nM incubated for 24 hrs by Chip-seq assay. The format is functional, cell-based.
For assay [10], the system named is NCI-H23. Put plainly: Antiproliferation activity against human NCI-H23 cells assessed as decrease in cell proliferation at 5 to 5000 nM incubated for 24 hrs by Green Apoptosis Assay. The format is functional, cell-based. Conditions: dose 5-5000 nM. In short, it runs like this:
(§3)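 RFP-labelled H23 cells were seeded at 8,000 cells/well one day ahead and given JQ1 at 5, 50, 500, 1,000 or 5,000 nM. For apoptosis, Caspase-3/7 Green reagent (DEVD–NucView488) was added with the drug. Plates were imaged hourly for 24 h. Red (proliferating) or green (apoptotic) objects were counted per image and expressed as fold change versus 0 h.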

Assay [11] has as its system NCI-H23. Briefly: Induction of apoptosis in human NCI-H23 cells at 5 to 5000 nM incubated for 24 hsr by Green Apoptosis assay. The class given is functional, cell-based. The conditions noted are these: dose 5-5000 nM, time 24.0 hrs. In short, it runs like this:
as §3

Assay [12] concerns NCI-H23. Briefly: Down regulation of BRD2 gene expression in human NCI-H23 cells at 500 nM measured after 3 to 24 hrs by qPCR analysis. The class given is functional, cell-based. The conditions noted are these: time 3-24 hrs. In short, it runs like this:
as §1

Assay [13] concerns NCI-H23. Put plainly: Down regulation of CFLAIR gene expression in human NCI-H23 cells at 500 nM measured after 3 to 24 hrs by qPCR analysis. Conditions: time 3-24 hrs. The class given is functional, cell-based. In a few lines:
as §1

The subject of assay [14] is NCI-H23. Briefly: Down regulation of FOSL1 gene expression in human NCI-H23 cells at 500 nM measured after 3 to 24 hrs by qPCR analysis. The class given is functional, cell-based. The conditions noted are these: time 3-24 hrs. In a few lines: as §1
In assay [15] the test system is NCI-H23. Briefly: Effect in H4K5acK8ac subpopulation level in human NCI-H23 cells at 500 nM incubated for 24 hrs by Chip-seq assay. The class given is functional. In short, it runs like this:
as §2

Assay [16] deals with NCI-H23. Put plainly: Effect in H4K5acK8ac global level Promoter region in human NCI-H23 cells at 500 nM incubated for 24 hrs by Chip-seq assay. The format is functional, cell-based. In a few lines: as §2
Assay [17] has as its system NCI-H23. Put plainly: Effect in H3K27ac global level in human NCI-H23 cells at 500 nM incubated for 24 hrs by Chip-seq assay. The class given is functional, cell-based.
Assay [18] deals with NCI-H23. Briefly: Effect in H4K5acK8ac global level super enhancer region in human NCI-H23 cells at 500 nM incubated for 24 hrs by Chip-seq assay. The format is functional, cell-based. In short, it runs like this: as §2
In assay [19] the test system is NCI-H23. Briefly: Down regulation of BRD4 gene expression in human NCI-H23 cells at 500 nM measured after 3 to 24 hrs by qPCR analysis. The format is functional, cell-based. The conditions noted are these: time 3-24 hrs. In short, it runs like this: as §1

The source made the active and inactive calls. The calls are words filed in the database; no cut-off is given here.

Regarding `Cc1sc2c(c1C)C(c1ccc(Cl)cc1)=N[C@@H](CC(=O)OC(C)(C)C)c1nnc(C)n1-2`, the outcome in the assay on NCI-H23 [1], with NCI-H23 [2], with NCI-H23 [3], in the assay with NCI-H23 [4], in the assay on NCI-H23 [5] and in the assay on NCI-H23 [8] was Active. Moreover, the outcome in the assay with NCI-H23 [9], with NCI-H23 [10], with NCI-H23 [11], with NCI-H23 [13] and in the assay on NCI-H23 [14] was Active. For the same compound, the result with NCI-H23 [6], in the assay with NCI-H23 [12], with NCI-H23 [16], with NCI-H23 [17], in the assay on NCI-H23 [18] and in the assay on NCI-H23 [19] was inactive. Moreover, the inhibition in assay [7] came out at 100%. Also, the “fold change (FC)” value in the assay with NCI-H23 [15] is 2.

(Values after ChEMBL document CHEMBL5712900, “JQ1 affects BRD2-dependent and independent transcription regulation without disrupting H4-hyperacetylated chromatin states” (2018).)
